Data published in ChEMBL document CHEMBL1649064, “Antimalarial activity of novel 5-aryl-8-aminoquinoline derivatives” (J Med Chem, 2011).
In brackets after ≈: the same amount, converted by molar mass. Activity calls are given as the source filed them. No cut-off for these calls is given here.

Legend:
[1] = Half life in mouse microsomes by LC-MS/MS analysis; format: ADME, Microsome
In short: (§1)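 Microsomal stability run on a robotic sample processor in 96-well format, following an internal SOP. Parent compound quantified by LC-MS/MS with fast LC gradient or isocratic methods.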

[2] = Therapeutic index, ratio of IC50 for mouse RAW264.7 cells to IC50 for mefloquine-susceptible Plasmodium falciparum CDC Indochina 3 W2; format: cell-based; settings: read-out: TI
In short: (§2)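 RAW 264.7 macrophages seeded at 2.5 × 10⁴ cells/well and pre-incubated about 12 h. Exposed 24 h to 0.29-48 μg/mL of DMSO-dissolved drug, then drug removed, fresh medium added and 24 h recovery. Viability by MTT, with background, untreated and 0.6% DMSO controls. Duplicate runs, IC50 by sigmoidal variable-slope fit. Index is the macrophage IC50 over the P. falciparum IC50.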

[3] = Half life in human microsomes by LC-MS/MS analysis; format: ADME, Microsome; in short: as §1
Plasmodium falciparum [4] = experiment: Antimalarial activity against mefloquine-resistant Plasmodium falciparum CDC Sierra Leone 1 D6 after 48 hrs by [3H]hypoxanthine uptake assay; format: functional, organism-based
In short: (§3)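 Compounds dissolved in DMSO, diluted 400-fold in RPMI 1640 with 25 mM Hepes, 32 mM NaHCO₃ and 10% Albumax I, then 2-fold serial dilutions over 11 concentrations. Parasites exposed 48 h at 37 °C under 5% O₂/5% CO₂/90% N₂, then [³H]-hypoxanthine added for a further 18 h. DNA harvested onto glass filters and counted. IC50 from a nonlinear regression logistic dose-response model.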

Plasmodium falciparum [5] = experiment: Antimalarial activity against mefloquine-susceptible Plasmodium falciparum CDC Indochina 3 W2 after 48 hrs by [3H]hypoxanthine uptake assay; format: functional, organism-based; in short: as §3
[6] = Therapeutic index, ratio of IC50 for mouse RAW264.7 cells to IC50 for mefloquine-resistant Plasmodium falciparum CDC Sierra Leone 1 D6; format: cell-based; settings: read-out: TI; in short: as §2
RAW264.7 = experiment: Cytotoxicity against mouse RAW264.7 cells after 24 hrs by MTT assay; format: cell-based; settings: RAW264.7, 24 h
In short: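 Macrophage line from ATCC, seeded at 2.5 × 10⁴ cells/well and left ~12 h. Drug stocks in DMSO, serially diluted to 0.29-48 μg/mL/well. Exposure 24 h, then drug removed and fresh medium added for a further 24 h recovery. Viability read by MTT. Controls were no-cell background, untreated cells and 0.6% DMSO. Duplicate runs, IC50 from sigmoidal variable-slope fit.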

Plasmodium berghei [7] = experiment: Prophylactic antimalarial activity against Plasmodium berghei infected Exoerythrocytic mouse model at 320 mg/kg, po for 3 days; format: functional, organism-based; design: dose 320 mg/kg
In short: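 Mice infected with P. berghei sporozoites by intravenous inoculation. Compound given orally daily for 3 days. Read-outs were cure and delay of patency.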

Plasmodium berghei [8] = experiment: Prophylactic antimalarial activity against Plasmodium berghei infected Exoerythrocytic mouse model; format: functional
In short: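 Mice infected with P. berghei sporozoites by intravenous inoculation. Compounds given orally once daily for 3 days at up to 320 mg/kg/day. Read-out was cure and delay of patency in groups of 4 mice.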

SMILES	half-life [1] [h]	selectivity ratio [2]	half-life [3] [h]	IC50 (Plasmodium falciparum [4]) [µg/mL]	IC50 (Plasmodium falciparum [5]) [µg/mL]	selectivity ratio [6]	IC50 (RAW264.7) [µg/mL]	Activity (Plasmodium berghei [7])	MAC (Plasmodium berghei [8]) [mg/kg/day]	MTD (Plasmodium berghei [8]) [mg/kg/day]
COc1cc(NC(C)CCCN)c2nc(C(F)(F)F)cc(C)c2c1-c1cccc(C(F)(F)F)c1.O=C(O)CCC(=O)O (stereo not drawn)	> 1	3	> 1	1.4	0.5	1.07	1.5	–	–	–
COc1cc(C)c2c(-c3cccc(C)c3)c(OC)cc(NC(C)CCCN)c2n1.O=C(O)CCC(=O)O (stereo not drawn)	> 1	2.71	> 1	1.3	0.7	1.46	1.9	Active	960	960
COc1cc(C)c2c(-c3ccc(C(F)(F)F)cc3)c(OC)cc(NC(C)CCCN)c2n1.O=C(O)CCC(=O)O (stereo not drawn)	> 1	0.92	> 1	2.2	1.3	0.54	1.2	inactive	>480	>480
COc1cccc(-c2c(OC)cc(NC(C)CCCN)c3nc(OC)cc(C)c23)c1.O=C(O)CCC(=O)O (stereo not drawn)	> 1	3.87	> 1	2.8	0.8	1.11	3.1	inactive	>480	>480
COc1cc(NC(C)CCCNC(=O)OC(C)(C)C)c2nc(C(F)(F)F)cc(C)c2c1-c1cccc(C(F)(F)F)c1 (stereo not drawn)	0.3	> 17	0.3	1.1 (≈ 1.88 µM)	2.8 (≈ 4.78 µM)	> 39.7	> 48	inactive	>960	>960
COc1cc(NC(C)CCCNC(=O)OC(C)(C)C)c2nc(C(F)(F)F)cc(C)c2c1-c1ccc(C(F)(F)F)cc1 (stereo not drawn)	0.267	> 34	0.5	1.3 (≈ 2.22 µM)	1.4 (≈ 2.39 µM)	> 36	> 48	inactive	>960	>960
COc1cc(C)c2c(-c3cccc(C(F)(F)F)c3)c(OC)cc(NC(C)CCCN)c2n1.O=C(O)CCC(=O)O (stereo not drawn)	> 1	1	> 1	2.7	1.3	0.48	1.3	inactive	>480	>480
COc1cc(NC(C)CCCN)c2nc(C(F)(F)F)cc(C)c2c1-c1ccc(C(F)(F)F)cc1.O=C(O)CCC(=O)O (stereo not drawn)	> 1	12.6	> 1	1.7	0.8	5.94	10.1	–	–	–
COc1cc(NC(C)CCCN)c2ncccc2c1 (stereo not drawn) [PRIMAQUINE]	0.35	43	> 1	2.1 (≈ 8.1 µM)	0.9 (≈ 3.47 µM)	18.4	38.7 (≈ 149 µM)	–	60	<120
COc1cc(NC(C)CCCN)c2nc(C(F)(F)F)cc(C)c2c1-c1ccccc1.O=C(O)CCC(=O)O (stereo not drawn)	> 1	2.21	> 1	2.8	1.4	1.11	3.1	inactive	>960	480
COc1cc(C)c2c(-c3ccccc3)c(OC)cc(NC(C)CCCN)c2n1.O=C(O)CCC(=O)O (stereo not drawn)	> 1	1.46	> 1	3.2	1.3	0.59	1.9	–	–	–
COc1cc(C)c2c(-c3ccc(Cl)c(Cl)c3)c(OC)cc(NC(C)CCCN)c2n1.O=C(O)CCC(=O)O (stereo not drawn)	> 1	1.42	> 1	2.9	1.2	0.58	1.7	inactive	>480	120
COc1cc(C)c2c(Oc3cccc(C(F)(F)F)c3)c(OC)cc(NC(C)CCCN)c2n1 (stereo not drawn) [TAFENOQUINE]	> 1	7.38	> 1	2.7 (≈ 5.83 µM)	0.8 (≈ 1.73 µM)	2.2	5.9 (≈ 12.7 µM)	–	7.5	120
COc1cc(NC(C)CCCNC(=O)OC(C)(C)C)c2nc(C(F)(F)F)cc(C)c2c1-c1cccc(C)c1 (stereo not drawn)	0.183	> 59	0.217	0.2 (≈ 0.376 µM)	0.9 (≈ 1.69 µM)	> 240	> 48	inactive	>960	>960
COc1cccc(-c2c(OC)cc(NC(C)CCCNC(=O)OC(C)(C)C)c3nc(C(F)(F)F)cc(C)c23)c1 (stereo not drawn)	0.133	> 134	0.15	0.3 (≈ 0.548 µM)	0.6 (≈ 1.1 µM)	> 267	> 80.2	inactive	>960	>960
COc1cc(NC(C)CCCN)c2nc(C(F)(F)F)cc(C)c2c1-c1cccc(C)c1.O=C(O)CCC(=O)O (stereo not drawn)	> 1	2	> 1	0.2	0.9	9	1.8	–	–	–
COc1cccc(-c2c(OC)cc(NC(C)CCCN)c3nc(C(F)(F)F)cc(C)c23)c1.O=C(O)CCC(=O)O (stereo not drawn)	> 1	2.5	> 1	0.3	0.6	5	1.5	–	–	–
